Assay outcomes as filed in PubChem.
This is a sample that favours compounds with a hit; in the whole collection about 2.9% have one here.
SENP8 block-1 = inhibitors of human SENP8 protease; inhibition, % at 10 µM; Q96LD8; hit rate 1.2% among 330,000; purified SENP8, Z-RLRGG-aminoluciferin cleavage, luminescence; AID 2540; in the data active = inhibition above about 50%
Apaf1 inhib = inhibitors of human Apaf-1 apoptosome; AID 489030; reconstituted apoptosome caspase-3 activity, DEVD-Rh110 fluorescence; inhibition, % at 20 µM; hit rate 0.71% among 330,000; active = inhibition of at least 40% at 20 µM;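 note: plate controls were DMSO wells for no effect and DEVD-CHO caspase inhibitor wells for full effect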
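detection = Rh110 fluorescence intensity | test system = biochemical Apaf-1 apoptosome reconstitution | also added = cytochrome c and DEVD-Rh110 substrate | schedule = 30 min plus 50 min, RT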
SENP1 inh = inhibitors of human SENP1 SUMO protease catalytic domain; Q9P0U3; recombinant SENP1 catalytic domain, CyPet-SUMO1-YPet FRET cleavage; inhibition, % at 10 µM; hit rate 0.21% among 360,000; AID 624204;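 active = inhibition at least 30% at 10 µM, raw YFP signal under a set limit, fluorescence ratio 0.5 to 1.5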;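 note: 0% = enzyme with DMSO and 100% = no enzyme wells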
Target sequence (Q9P0U3 419-644 limits assumed): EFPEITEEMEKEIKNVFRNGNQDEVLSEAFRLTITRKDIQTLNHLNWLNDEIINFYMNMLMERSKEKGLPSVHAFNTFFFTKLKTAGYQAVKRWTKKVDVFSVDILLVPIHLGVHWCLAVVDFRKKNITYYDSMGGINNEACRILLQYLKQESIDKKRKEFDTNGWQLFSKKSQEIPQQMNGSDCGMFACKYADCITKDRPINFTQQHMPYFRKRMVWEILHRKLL
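Controls: no-enzyme wells low, DMSO-plus-enzyme wells high control. Test system: human recombinant His6-tagged SENP1 catalytic domain enzyme. Reagent: SFCypet-SUMO1-SFYpet FRET protein substrate, 25 nM final. Doses: one dose per compound, 10 µM, 0.5% DMSO. Detection: FRET, CFP and YFP emission. Timing: 50 min reaction at room temperature.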
SENP7 block = blocks the human protease SENP7; Q9BQF6; recombinant SENP7, Z-RLRGG-aminoluciferin luminescence, 40 min; inhibition, % at 5 µM; hit rate 1.5% among 330,000; AID 434973;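 active = inhibition above about 50% at the single test dose, limit read from the data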;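 note: plate controls were DMSO with enzyme for no effect and no enzyme buffer wells for full effect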
SENP6 block = SENP6 protease inhibition; Recombinant SENP6 catalytic domain, aminoluciferin luminescence; Q9GZR1; hit rate 1.8% among 330,000; inhibition, % at 10 µM;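 active = inhibition above about 50% at the single tested dose, limit read from the data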;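 note: plate controls were DMSO wells with enzyme for no effect and DMSO wells lacking enzyme for full effect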
Target sequence (Q9GZR1 628-1112 limits assumed): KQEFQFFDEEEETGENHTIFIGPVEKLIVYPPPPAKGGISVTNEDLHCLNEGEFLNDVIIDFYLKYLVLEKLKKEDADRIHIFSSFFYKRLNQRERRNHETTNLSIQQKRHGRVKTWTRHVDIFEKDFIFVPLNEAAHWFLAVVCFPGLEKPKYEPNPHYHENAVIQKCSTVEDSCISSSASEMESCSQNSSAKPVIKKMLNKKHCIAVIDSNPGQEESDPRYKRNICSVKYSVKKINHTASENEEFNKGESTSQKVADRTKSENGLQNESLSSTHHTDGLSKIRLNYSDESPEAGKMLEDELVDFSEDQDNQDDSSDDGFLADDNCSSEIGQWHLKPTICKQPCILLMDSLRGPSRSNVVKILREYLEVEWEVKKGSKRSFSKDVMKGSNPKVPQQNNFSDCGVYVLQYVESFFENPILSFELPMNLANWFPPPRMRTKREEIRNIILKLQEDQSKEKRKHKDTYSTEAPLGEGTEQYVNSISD
SENP8 block-2 = inhibitors of human SENP8 protease; hit rate 0.64% among 360,000; inhibition, % at 20 µM; Q96LD8; recombinant SENP8, Nedd8 substrate fluorescence; in the data active = inhibition mostly above about 40%, no sharp cut-off; inactive = mostly below about 27%
SENP8 confirm = confirmation of human SENP8 protease inhibitors; shares compounds with SENP7 block; Recombinant SENP8, Z-RLRGG-aminoluciferin luminescence, 60 min; inhibition, % at 12.5 µM; hit rate 40% among 6,200; AID 488912;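 active = mean inhibition across replicates above about 50%, limit read from the data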
SENP6 confirm = human SENP6 inhibition, confirmed. shares compounds with SENP7 block. recombinant SENP6, Z-RLRGG-aminoluciferin luminescence. inhibition, % at 12.5 µM. hit rate 58% among 6,200. AID 488915
SENP7 confirm = confirmation of human SENP7 protease inhibitors | recombinant SENP7, Z-RLRGG-aminoluciferin luminescence, 40 min | shares compounds with SENP7 block | hit rate 69% among 6,200 | inhibition, % at 12.5 µM
Casp3 select = caspase-3 inhibition (SENP selectivity assay) | shares compounds with SENP7 block | purified caspase-3, Z-DEVD-aminoluciferin luminescence, 60 min | inhibition, % at 12.5 µM | hit rate 60% among 6,200 | AID 488918;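 active = mean inhibition above about 50%, limit read from the data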;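 note: plate controls were enzyme with DMSO for no effect and wells without caspase-3 for full effect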
Luc interf = counter-screen for SENP inhibitors: luminescence interference | shares compounds with SENP7 block | Pre-incubated SENP8/Z-RLRGG-aminoluciferin, luciferase luminescence interference | inhibition, % at 12.5 µM | hit rate 39% among 6,200 | AID 488919;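 active = mean inhibition above about 50% when retested at one dose, limit read from the data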;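 note: plate controls were DMSO wells with completed reaction for no effect and substrate without enzyme for full effect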
* marks the source's active call; other numbers are inactive results; / = no result shown.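 Rule for the calls, unless noted: active = mean inhibition above about 50% in the one-dose retest (limit read from the data); inactive = the rest.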

SMILES | SENP8 block-1 | Apaf1 inhib | SENP1 inh | SENP7 block | SENP6 block | SENP8 block-2 | SENP8 confirm | SENP6 confirm | SENP7 confirm | Casp3 select | Luc interf
COc1ccc2[nH]c3c(=O)n(Cc4ccc(C(=O)N5CCCC5)cc4)c(=S)[nH]c3c2c1 | 46.6 | 8.8 | -2.9 | 21.5 | 66.1* | -245.8 | 11.1 | 24.4 | 17.4 | 17.2 | 4.3
CCOC(=O)C1=CC[C@@H](c2cccc(Br)c2)N(S(=O)(=O)c2ccc(F)cc2)[C@H]1c1cccc(Cl)c1 | / | / | 1.0 | / | / | 19.6 | / | / | / | / | /
COc1ccccc1C(=O)Nc1nnc(SCC(=O)Nc2ccc3c(c2)oc2ccccc23)s1 | 21.8 | 15.3 | -0.9 | 73.9* | 34.1 | -94.6 | 19.3 | -7.4 | 11.6 | 14.0 | -0.7
O=c1oc(CCCO)cc2ccccc12 | -5.5 | 4.8 | 0.7 | 11.2 | 1.8 | -31.0 | / | / | / | / | /
CC(C)(C)OC(=O)N1CCC[C@H]1C(=O)OCC(=O)Nc1cc(S(C)(=O)=O)ccc1Cl | 8.5 | -0.2 | 2.6 | -3.5 | 6.5 | -6.0 | / | / | / | / | /
c1ccc(-c2nnc(-c3ccccc3)nn2)cc1 | 83.4* | -15.3 | 0.0 | 96.2* | 87.8* | 27.8 | 7.6 | 12.8 | 26.2 | 36.1 | 28.9
CC(=O)Nc1ccc(NC(=O)Oc2ccccc2)cc1 | -1.1 | -14.2 | 1.6 | 4.5 | -11.6 | -49.1 | / | / | / | / | /
CCc1cc2cc(C(=O)Nc3ccc(F)cc3)sc2s1 | 18.2 | -1.0 | 3.2 | 79.4* | 47.5 | 13.1 | 5.1 | 12.4 | -3.4 | 10.7 | -5.8
O=C1NC2=C(C(=O)CCC2)C(c2ccc3ncccc3c2)N1 (centres undefined) | 1.8 | -20.6 | 2.9 | 71.8* | -1.6 | 12.9 | 0.4 | 4.9 | 6.4 | -0.5 | 0.2
COc1ccc(-c2cc(=O)c3c(O)cc(O)cc3o2)cc1 | 67.8* | 8.8 | 1.8 | 84.7* | 83.7* | 25.0 | 24.2 | 51.5* | 64.5* | 75.1* | 16.7
O=C(Nc1ccc2c(c1)CCC2)Nc1ccc(F)cc1F | -19.0 | 6.7 | -1.8 | 70.2* | 3.0 | 9.9 | 10.7 | 13.8 | 41.1 | 28.1 | 8.5
Cc1cc(C(=O)Nc2ccc(N3CCOCC3)c(Cl)c2)c(C)o1 | 56.7* | -8.0 | 2.4 | 57.5* | 76.8* | 22.7 | 71.2* | 69.1* | 87.8* | 76.9* | 74.5*
O=C(CN1CCc2ccccc2C1)Nc1ccc(Br)cc1 | 1.5 | 19.2 | 1.1 | 2.8 | 1.7 | 15.9 | / | / | / | / | /
NC(c1ccccc1)c1csc(Nc2ccc(S(N)(=O)=O)cc2)n1 (centres undefined) | / | / | 3.1 | / | / | -4.6 | / | / | / | / | /
CCOc1ccc(NC(=O)c2c(N)n(C)c(=O)[nH]c2=O)cc1 | 20.2 | -0.5 | 0.4 | 47.6 | 58.5* | 22.9 | 15.0 | 11.7 | 23.0 | 26.7 | 1.7
N#Cc1c(NC(=O)c2ccccc2)sc2c1CCCCC2 | 50.8* | 4.0 | -5.9 | 56.2* | 73.7* | -38.9 | 9.7 | 19.5 | 23.6 | 19.8 | 25.6
O=CNC1c2ccccc2CCc2ccccc21 | / | / | 1.2 | / | / | -1.0 | / | / | / | / | /
COc1cccc(/C=N/Nc2snc(SC)c2C#N)c1O | 96.1* | -9.4 | -24.5 | 96.2* | 99.4* | -254.8 | 94.7* | 98.0* | 100.5* | 93.5* | 79.4*
COc1ccc(O[C@H]2C=C[C@@H](c3ccccc3)O[C@@H]2COC(=O)CC/C(C)=N/O[C@@H](C)c2cc(-c3c(C)cc(C)cc3C)no2)cc1 | -5.7 | 8.0 | / | 1.1 | -12.7 | / | / | / | / | / | /
Brc1ccc(NCc2nnc3n2CCCCC3)cc1 | -2.3 | -27.1 | 2.6 | 98.7* | -10.4 | 8.2 | 8.7 | 9.7 | 6.7 | 2.1 | 4.7
COCCNC(=O)/C(C#N)=C/c1ccc(O)cc1 | 77.4* | -12.2 | -42.6 | 81.6* | 91.5* | 6.9 | 11.6 | 78.7* | 95.7* | 83.0* | 79.8*
CC(C)c1ccc(-n2nc3ccc(N)cc3n2)cc1 | 72.6* | 63.1* | -33.8 | 28.9 | 88.3* | -419.5 | 1.1 | 88.4* | 97.9* | 55.7* | 20.1
COc1ccc(OC(=O)Nc2ccccc2)cc1 | 83.1* | -0.2 | 1.9 | -8.1 | 81.9* | 9.5 | 1.9 | 87.6* | 99.7* | 91.6* | 85.5*
Cc1nc2c(OCc3ccc(C(F)(F)F)cc3)cccn2c1N(C)CC1CC1 | / | / | -32.1 | / | / | -10.2 | / | / | / | / | /
COc1ccc(CCC(=O)N2CCN(S(=O)(=O)c3cccc(Cl)c3)CC2)cc1 | -4.9 | 4.0 | -0.5 | 1.8 | -5.4 | 9.8 | / | / | / | / | /
SMILES | SENP8 block-1 | Apaf1 inhib | SENP1 inh | SENP7 block | SENP6 block | SENP8 block-2 | SENP8 confirm | SENP6 confirm | SENP7 confirm | Casp3 select | Luc interf
O=C1/C(=C/c2ccc(O)cc2)CCc2ccc([N+](=O)[O-])cc21 | -30.8 | 9.8 | -6.4 | -2.2 | -27.5 | 21.2 | / | / | / | / | /
O=C(O)c1cc(-c2ccc(O)cc2)nc2ccccc12 | 3.2 | -21.6 | / | -0.9 | 8.9 | / | / | / | / | / | /
O=C(/C=C/Nc1ccc(S(=O)(=O)Nc2ncccn2)cc1)c1cccs1 | -3.4 | -9.5 | -34.1 | 5.2 | 4.9 | -453.3 | / | / | / | / | /
Cc1cc(Br)cn2c(CC(C)(C)C)c(-c3cccc(Cl)c3)nc12 | / | / | 0.1 | / | / | 15.8 | / | / | / | / | /
CC1CN(C(=O)/C=C/c2ccccc2Cl)CC(C)O1 (centres undefined) | -5.7 | -0.2 | -0.2 | -2.7 | 20.4 | 8.6 | / | / | / | / | /
CN(C)c1ccc(N=Nc2ccc(C(=O)O)cc2)cc1 | 86.5* | 8.1 | 18.4 | 87.3* | 92.6* | -21.6 | 89.4* | 90.8* | 100.6* | 72.9* | 58.3*
Cc1cc(C)cc(N2CCCn3c2nc2c3c(=O)n(CC(=O)OCc3ccccc3)c(=O)n2C)c1 | 1.4 | 21.5 | 0.2 | 55.3* | 8.5 | -4.5 | -16.8 | -9.4 | -15.3 | 0.8 | -8.6
O=C(Nc1nccs1)c1ccc(-c2ccccc2Cl)o1 | 61.7* | 1.3 | -1.0 | 70.0* | 78.9* | -75.6 | 65.6* | 69.0* | -6.6 | 22.7 | 25.2
Cc1ccc(C(=O)Nc2nc3ccccc3s2)s1 | 73.5* | 16.4 | -3.8 | 85.3* | 91.0* | -112.6 | 56.7* | 83.1* | 96.9* | 75.9* | 49.2
CC(C)c1ccc2oc(-c3ccc(N)cc3)nc2c1 | 86.3* | 36.3 | -5.8 | 93.1* | 94.1* | -276.8 | 94.5* | 94.8* | 100.2* | 68.9* | 93.6*
CCc1cccc(NC(=O)c2cnn(-c3ccccc3)c2C)c1 | 82.9* | 13.9 | 1.3 | 85.2* | 89.7* | 11.0 | 1.8 | 86.8* | 97.6* | 81.4* | 81.0*
